According to ChEMBL document CHEMBL2176990, “Synthesis and biological evaluation of 5-benzylidenepyrimidine-2,4,6(1H,3H,5H)-trione derivatives for the treatment of obesity-related nonalcoholic fatty liver disease” (J Med Chem, 2012):
Active and inactive are the calls of the source. No cut-off for these calls is given here.

Columns and labels:
[1] = test system: HepG2; test: Reduction of glucose consumption in insulin-resistant human HepG2 cells at 10 uM after 24 hrs by glucose oxidase method; assay type: functional, cell-based
Outline: (§1)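 HepG2 cells in DMEM (22.2 mM glucose) with 10% FBS, exposed to 0.1 μM insulin from plating for 2 days. At confluence, given fresh 22.2 mM glucose DMEM with test agents for 24 h. Medium glucose measured by glucose oxidase. Consumption = blank minus remaining glucose, normalized to MTT. Three independent experiments.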

[2] = test system: HepG2; test: Reduction of glucose consumption in insulin-resistant human HepG2 cells at 10 uM after 24 hrs by glucose oxidase method in presence of 0.1 uM of insulin; assay type: functional, cell-based; outline: as §1
[3] = test system: 3T3-L1; test: Down-regulation of […] expression in mouse 3T3L1 cells at 10 uM after 24 hrs by ELISA; assay type: functional
Outline: (§2)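 3T3-L1 preadipocytes grown to 2 days post-confluence. Differentiated with 0.5 mM IBMX, 0.25 μM dexamethasone and 1 μg/mL insulin for 2 days, then insulin alone for 2 days, then 10% FBS DMEM. On day 12, treated 24 h; secreted adiponectin and leptin measured by ELISA. Three independent experiments.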

[4] = test system: 3T3-L1; test: Up-regulation of adiponectin expression in mouse 3T3L1 cells at 10 uM after 24 hrs by ELISA; assay type: functional; outline: as §2
[5] = test system: HepG2; test: Reduction of glucose consumption in insulin-resistant human HepG2 cells at 10 uM after 24 hrs by glucose oxidase method in presence of 22.2 mM of glucose; assay type: functional, cell-based; outline: as §1
[6] = test system: Rattus norvegicus; test: Toxicity in Wistar rat high fat diet-induced NAFLD model assessed as effect on food intake at 150 mg/kg, po qd for 4 weeks; assay type: organism-based; parameters: dose 150 mg/kg, route oral; settings: in vivo, 672 h
Outline: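 Male Wistar rats (160−180 g) fed high-fat diet (50.55% calories from fat), n = 10 per group. Dosed orally at 150 mg/kg/day for 4 weeks. Body, liver and fat weights and food intake recorded. Serum lipids, AST, ALT and glucose measured on a biochemistry analyzer. Fasting insulin measured by kit; adiponectin and leptin by ELISA. Mean ± SD; percent change vs HFD group.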

| Compound | Activity [1] | Activity [2] | Activity [3] | Activity [4] | Activity [5] | Activity [6] |
| --- | --- | --- | --- | --- | --- | --- |
| O=C1NC(=O)C(=Cc2ccc(CNC3CCN(c4ccc([N+](=O)[O-])cn4)CC3)cc2)C(=O)N1 | inactive | inactive |  |  |  |  |
| O=C1NC(=O)C(=Cc2ccc(OC3CCN(C(=O)c4cccc(C(F)(F)F)c4)CC3)cc2)C(=O)N1 |  | Active | inactive | Active | Active |  |
| O=C1NC(=O)C(=Cc2ccc(OC3CCN(C(=O)c4cccc5c4OC(F)(F)O5)CC3)c(F)c2)C(=O)N1 | inactive | inactive |  |  |  |  |
| O=C1NC(=O)C(=Cc2ccc(OC3CCN(C(=O)c4ccc(OC(F)F)cc4)CC3)c(F)c2)C(=O)N1 |  | Active |  |  | Active |  |
| O=C1NC(=O)C(=Cc2ccc(C(=O)NC3CCN(c4cc([N+](=O)[O-])ccn4)CC3)cc2)C(=O)N1 | inactive | inactive |  |  |  |  |
| O=C1NC(=O)C(=Cc2ccc(C(=O)N3CCC(Nc4ccc([N+](=O)[O-])cn4)CC3)cc2)C(=O)N1 | inactive | inactive |  |  |  |  |
| O=C1NC(=O)C(=Cc2ccc(OC3CCN(c4ncccc4C(F)(F)F)CC3)c(F)c2)C(=O)N1 | inactive | inactive |  |  |  |  |
| CS(=O)(=O)N(Cc1ccc(C=C2C(=O)NC(=O)NC2=O)cc1)C1CCN(c2ccc([N+](=O)[O-])cn2)CC1 | inactive | inactive |  |  |  |  |
| O=C1NC(=O)C(=Cc2ccc(OC3CCN(C(=O)c4ccc(Cl)cn4)CC3)cc2)C(=O)N1 | inactive | inactive |  |  |  |  |
| CS(=O)(=O)N(Cc1ccc(C=C2C(=O)NC(=O)NC2=O)cc1)C1CCN(C(=O)c2cccc(OC(F)(F)C(F)F)c2)CC1 | inactive | inactive |  |  |  |  |
| CN(C)C(=N)N=C(N)N [METFORMIN] |  |  |  |  |  | Non-toxic |
| COC(=O)c1sccc1S(=O)(=O)N1CCC(Oc2ccc(C=C3C(=O)NC(=O)NC3=O)cc2F)CC1 | inactive | inactive |  |  |  |  |
| O=C1NC(=O)C(=Cc2ccc(C(=O)NC3CCN(c4ccc([N+](=O)[O-])cn4)CC3)cc2)C(=O)N1 |  | Active |  |  | Active |  |
| O=C1NC(=O)C(=Cc2ccc(OC3CCN(C(=O)c4ccncc4)CC3)cc2)C(=O)N1 |  | Active | inactive | Active | Active |  |
